Records with an inconclusive call do not appear. The source made the active and inactive calls.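 Rule for the calls, unless noted: active = RAM network inhibition above 8.4% in each of two replicates, 3 SD over the compound average; inconclusive = above 8.4% inhibition in only one replicate; inactive = 8.4% inhibition or less in each replicate.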
Key:
[1] = OD615 S. cerevisiae growth inhibition, permissive medium, pilot counter-assay, permissive growth control for S. cerevisiae lifespan shortening project (AID 705;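 active = growth inhibition above 25% in both replicates, a cutoff set 3 SD above the mean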); settings: OD615, 24 h, at 10 µM, stronger effect = higher value
How it was run: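 Test system: Saccharomyces cerevisiae strain carrying genetically modified DeaD replicative-lifespan system; buffer or medium: SC raffinose/galactose permissive medium; dosing: one dose 10 µM, DMSO 0.25% final; times: 24 h exposure, 30 °C; measured by: OD at 615 nm; read-out basis: growth inhibition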

[2] = Restrictive medium S. cerevisiae growth inhibition, OD615, pilot screen of yeast lifespan reduction project, restrictive growth control (AID 706;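 active = growth inhibition above a set limit, 3 SD over mean compound inhibition, in both replicates, cut at about 43% in these data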;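 note: modified DeaD lifespan yeast strain shifted to restrictive glucose medium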); settings: OD615, 48 h, at 10 µM, stronger effect = higher value
How it was run: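 material = engineered S. cerevisiae DeaD strain | buffer or medium = glucose-based CSMM-D restrictive medium | dosing = one concentration, 10 µM final, 0.25% DMSO | schedule = 4 h pre-growth plus 48 h compound exposure, 30 °C | detection = OD615 absorbance reading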

[3] = viability gain of MRP-1-high H69AR cells under doxorubicin, pilot screen, MRP-1 activator project, CellTiter-Glo, duplicate (AID 807;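 active = viability increase at or above a cutoff of the median across tested compounds plus 3 SD, cut at about 8.5% in these data, passing the limit was not always enough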;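 note: compound pretreatment 18-22 h then 72 h combined with doxorubicin; 0% = doxorubicin alone and 100% = vehicle without doxorubicin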); settings: H69AR viability with doxorubicin, CellTiter-Glo luminescence; at 10 µM; stronger effect = higher value
[4] = growth suppression of beta-catenin knockout HCT116, pilot screen, human colon tumor cells (AID 823;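 active = cell viability at or below a set limit in both duplicate runs, the limit being the all-compound median minus 4 SD, cut at about 23% in these data, passing the limit was not always enough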;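 note: 0% = wells killed by 20 µM Hyamine and 100% = untreated DMSO cell wells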); settings: CellTiter-Glo, 60 h, at 10 µM, stronger effect = lower value
[5] = growth suppression of PTEN-deleted HCT116, pilot screen, cell-based, HCT116 clonal line, CellTiter-Glo (AID 824;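 active = viability at or below 27.92% in each of two runs, the all-compound median minus 4 SD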;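 note: 0% = 20 µM Hyamine control and 100% = vehicle cell control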); settings: 60 h, at 10 µM, stronger effect = lower value
[6] = RAM signaling pathway blockade in yeast – S. cerevisiae, Pdr1DBD-CYC8 efflux-inhibited sensitized strain, primary screen (AID 1298);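 note: 0% = DMSO untreated cells without growth and 100% = 10 µM 1-NA-PP1 full growth; higher means more yeast growth rescued from 5-FOA killing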; settings: S. cerevisiae cbk1-as DSE1-URA3 strain, 5-FOA growth OD615, 2 d; at 50 µM; stronger effect = higher value
[7] = inhibitors of the yeast RAM network, pilot screen, dse1pr::URA3 reporter, 5-FOA selection (AID 869;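 active = inhibition over a set limit, the all-compound mean plus 3 SD, in both replicate runs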;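 note: 0% = DMSO wells with no growth and 100% = 10 µM 1-NA-PP1 with full growth; RAM network block rescues cells from 5-FOA so hits raise OD615 growth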); settings: S. cerevisiae dse1pr::URA3 5-FOA growth, OD615, 2 d; at 10 µM; stronger effect = higher value; strain carries analog-sensitive mutant Cbk1 kinase

COCCCNc1nc2c(c(=O)[nH]c(=O)n2C)n1CC(O)COc1ccccc1C (stereo not drawn)
inactive: growth inhibition [1] -1.92% | growth inhibition [2] -7.5% | viability increase [3] -2.64% | viability [4] 98.9% | viability [5] 101% | RAM network inhibition [6] 3.44%

O=C(Nc1ccccc1-c1nc2ccccc2s1)c1ccco1
inactive: growth inhibition [1] -6.38% | growth inhibition [2] -20.9% | viability increase [3] -5.19% | viability [4] 74.7% | viability [5] 61.9% | RAM network inhibition [6] 6.4%

Cc1ccc(C2CC(=O)NC(SCCC(C)C)=C2C#N)cc1 (stereo not drawn)
inactive: growth inhibition [1] -9.08% | growth inhibition [2] -2.19% | viability increase [3] -4.1% | viability [4] 96.8% | viability [5] 78.9% | RAM network inhibition [6] 9.74%

COc1ccccc1-c1cc(C(F)(F)F)nc(N2CCOCC2)n1
inactive: growth inhibition [1] -8.95% | growth inhibition [2] -13.9% | viability increase [3] -0.29% | viability [4] 78.8% | viability [5] 82.5% | RAM network inhibition [6] 7.23%

Cc1cccc(-c2nc(CS(=O)CC(=O)N3CCN(C)CC3)c(C)o2)c1 (stereo not drawn)
inactive: growth inhibition [1] -8.17% | growth inhibition [2] -8.82% | viability increase [3] -1.78% | viability [4] 95.9% | viability [5] 99.5% | RAM network inhibition [6] 2.3%

O=C(NCc1ccccc1Cl)C1CCN(C(=O)c2sccc2-n2cccc2)CC1
inactive: growth inhibition [1] -17.6% | growth inhibition [2] -12% | viability increase [3] -2.65% | viability [4] 99.2% | viability [5] 86.8% | RAM network inhibition [6] 8.69%

Cc1cc2cc(CNC(=O)c3ccc(S(=O)(=O)N4CCOCC4)cc3)ccc2[nH]1
inactive: growth inhibition [1] -5.21% | growth inhibition [2] -10.8% | viability increase [3] 0.86% | viability [4] 99.5% | viability [5] 96.2% | RAM network inhibition [6] 5.69%

CCCOCCOC(=O)c1[nH]c2c(c1C)C(=O)CC(c1cc(OC)ccc1OC)C2 (stereo not drawn)
active: viability [4] 17.3% | viability [5] 20.6%
inactive: growth inhibition [1] -12.2% | growth inhibition [2] -4.79% | viability increase [3] -4.21% | RAM network inhibition [6] 8.16%

Cc1ccccc1-n1c(Cn2c(=O)sc3ccccc32)nnc1SC(C)C
inactive: growth inhibition [1] 5.19% | growth inhibition [2] 6.75% | viability increase [3] -0.49% | viability [4] 84% | viability [5] 78.4% | RAM network inhibition [6] 6.91%

CCCCn1c(CNC(C)=O)nc2ccccc21
inactive: growth inhibition [1] -2.36% | growth inhibition [2] 0.94% | viability increase [3] -1.24% | viability [4] 98.1% | viability [5] 100% | RAM network inhibition [6] 1.93%

COc1ccc(C(=O)c2oc3ccc(Br)cc3c2NC(C)=O)cc1
inactive: growth inhibition [1] -2.44% | growth inhibition [2] -3.18% | viability increase [3] -3.96% | viability [4] 97.7% | viability [5] 104% | RAM network inhibition [6] 1.07%

Cc1ccc2oc(=O)c3cnn(CC(=O)NCCc4ccsc4)c3c2c1
inactive: growth inhibition [1] 3.75% | growth inhibition [2] -1.42% | viability increase [3] -2.89% | viability [4] 90.7% | viability [5] 85.7% | RAM network inhibition [6] 3.42%

CN(CC(=O)N1CCc2ccccc2C1)S(=O)(=O)c1ccc2c(c1)c(=O)n(C)c(=O)n2C
inactive: growth inhibition [1] -12.3% | growth inhibition [2] -9.22% | viability increase [3] -3.24% | viability [4] 98.4% | viability [5] 90.2% | RAM network inhibition [6] 5.95%

CC(C)OCCCNS(=O)(=O)c1ccc2c(c1)oc(=O)n2C
inactive: growth inhibition [1] -13.3% | growth inhibition [2] -6.73% | viability increase [3] -1.3% | viability [4] 101% | viability [5] 97% | RAM network inhibition [6] 0.04%

CCOc1ccc(-n2c(SCC(=O)NCc3ccco3)nc3c(c2=O)SCC3)cc1
inactive: growth inhibition [1] -21.1% | growth inhibition [2] -19.1% | viability increase [3] -3.31% | viability [4] 95.2% | viability [5] 98.4% | inhibition [7] 3.37% | RAM network inhibition [6] 7.34%

O=C(Nc1c(C(=O)Nc2ccccc2)cnn1-c1ccccc1)c1ccco1
inactive: growth inhibition [1] -3.7% | growth inhibition [2] -2.03% | viability increase [3] -4.51% | viability [4] 94.4% | viability [5] 94.3% | RAM network inhibition [6] 2.51%

O=C(Cc1c(C(=O)O)[nH]c2ccccc12)NC1CCN(Cc2ccccc2)CC1
inactive: growth inhibition [1] -9.14% | growth inhibition [2] -14.9% | viability increase [3] 0.24% | viability [4] 102% | viability [5] 99.8% | inhibition [7] 1.6% | RAM network inhibition [6] -1.14%

COc1ccccc1-c1nc(-c2ccc(Br)cc2)no1
inactive: growth inhibition [1] 4.16% | growth inhibition [2] -2.73% | viability increase [3] -3.88% | viability [4] 84.2% | viability [5] 94.1% | RAM network inhibition [6] 5.02%

Cc1ccc(OC(=O)CCC(=O)Nc2ccc(S(=O)(=O)Nc3cc(C)on3)cc2)cc1
inactive: growth inhibition [1] -2.27% | growth inhibition [2] 0.38% | viability increase [3] -1.11% | viability [4] 109% | viability [5] 106% | inhibition [7] 0.875% | RAM network inhibition [6] 3.97%

Cc1ccccc1N1C(=O)c2cccc3c(N(C)CCO)ccc(c23)C1=O
inactive: growth inhibition [1] 5.99% | growth inhibition [2] -6.49% | viability increase [3] -3.91% | viability [4] 104% | viability [5] 90.4% | inhibition [7] 2.26% | RAM network inhibition [6] 2.12%

COC(=O)Cn1cnc2c(nnn2-c2cccc(Cl)c2)c1=O
inactive: growth inhibition [1] -0.625% | growth inhibition [2] 0.135% | viability increase [3] 1.53% | viability [4] 108% | viability [5] 99.4% | inhibition [7] 1.28% | RAM network inhibition [6] -1.59%

CC1=C(C(N)=O)C(c2cccc(O)c2)n2nc(CCCO)nc2N1 (stereo not drawn)
inactive: growth inhibition [1] -9.85% | growth inhibition [2] -1.35% | viability increase [3] -1.07% | viability [4] 101% | viability [5] 104% | inhibition [7] 2.02% | RAM network inhibition [6] 2.87%

From PubChem BioAssay
